Reference: ChEMBL document CHEMBL1123609, “Synthesis, conformational considerations, and estrogen receptor binding of diastereoisomers and enantiomers of 1-[4-[2-(dimethylamino)ethoxy]phenyl]-1,2-diphenylbutane (dihydrotamoxifen)” (1987)

Columns and labels:
[1] = target: Estrogen receptor (Homo sapiens) (UniProt Q92731+P03372); experiment: Relative binding affinity for estrogen receptor of MCF-7 cells; type: cell-based; settings: MCF7
Procedure, shortened: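 Whole MCF-7 cells incubated 50 min at 37 °C with 10^-9 M [3H]estradiol, without or with test compound or unlabeled estradiol reference (10^-10 to 10^-6 M). Bound material extracted with EtOH and receptor-bound [3H]estradiol measured. RBA calculated as in the calf uterine cytosol competition assay.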

MCF7 [2] = experiment: Effect on the MCF-7 cell proliferation at 10e-8 M; type: functional, Homo sapiens
Procedure, shortened: (§1)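 MCF-7 cells seeded at 5000 cells/mL; compounds added after 24 h, final 10^-8, 10^-7 and 10^-6 M, alone or with 10^-8 M estradiol. After 5 days of culture, monolayer fixed in 90% ethanol and stained with hematoxylin; absorbance read at 540 nm as a measure of cell number. Mean of four separate cultures, expressed as percentage of control.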

MCF7 [3] = experiment: Effect on the MCF-7 cell proliferation at 10e-7 M; type: functional, Homo sapiens; procedure, shortened: as §1
MCF7 [4] = experiment: Effect on the MCF-7 cell growth at 10e-6 M; type: functional, Homo sapiens; procedure, shortened: as §1

SMILES | Relative binding affinity [1] | Activity (MCF7 [2]) | Activity (MCF7 [3]) | Activity (MCF7 [4])
CC[C@@H](c1ccccc1)[C@H](c1ccccc1)c1ccc(OCCN(C)C)cc1 | 0.02 | – | – | –
CC/C(=C(/c1ccccc1)c1ccc(O)cc1)c1ccccc1 | – | 0.557 | 0.486 | 0.428
CC/C(=C(\c1ccccc1)c1ccc(O)cc1)c1ccccc1.C[C@]12CC[C@@H]3c4ccc(O)cc4CC[C@H]3[C@@H]1CC[C@@H]2O | – | 0.229 | 0.138 | 0.108
CC/C(=C(\c1ccccc1)c1ccc(O)cc1)c1ccccc1 | – | 0.121 | 0.12 | 0.131
CC[C@H](c1ccccc1)[C@@H](c1ccccc1)c1ccc(OCCN(C)C)cc1 | 0.04 | – | – | –
CC/C(=C(/c1ccccc1)c1ccc(O)cc1)c1ccccc1.C[C@]12CC[C@@H]3c4ccc(O)cc4CC[C@H]3[C@@H]1CC[C@H]2O | – | 0.696 | 0.607 | 0.41
